Bioassay records (PubChem)
STAT3 act: IL-6 driven STAT3 reporter potentiators, primary screen, U3A cells, luciferase, luminescence, MLSCN library; IL-6 STAT3-luciferase reporter; 100% = signal with IL-6 EC80 alone; activation (% of control), % at 5.6 µM; 190,000 tested, 0.91% active; AID 871, 2007;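 active means activation above the screen-wide mean of compound activation plus 3 SD, cut at about 130% in these data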
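Detection: reporter luminescence signal / Assay system: STAT1-lacking human U3A cells, STAT3 luciferase reporter / Incubation: compound pre-incubation 1 h before IL-6, then 6 h stimulation at 37 °C / Control set: IL-6-only high control / Read-out: % activation relative to IL-6 control / Probe or stimulus: Interleukin-6, 33 ng/mL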
STAT3 inh-1: IL-6 driven STAT3 reporter inhibitors, primary screen, U3A cells, luciferase, luminescence, MLSCN library. IL-6 STAT3-luciferase reporter; host cell line lacks STAT1. inhibition, % at 5.5 µM. 190,000 tested, 0.89% active. AID 862, 2007;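 active means inhibition above the mean inhibition across all screened compounds plus 3 SD, cut at about 44% in these data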
NF-kB neuron act: activators of NF-kB expression in neurons, primary screen, cell-based, HTS; 190,000 tested, 1.6% active; AID 1239, 2008; human neuronal cells, NF-kB reporter expression; hits give high values; fold change at 12.5 µM; in the data active means fold change above about 3.3
APP 5'UTR act: activators of APP 5'UTR luciferase reporter, primary screen, SH-SY5Y cells. SH-SY5Y APP 5'UTR luciferase reporter, luminescence; zero percent = DMSO vehicle wells. activation, % at 2 µM. 190,000 tested, 1% active. AID 1276, 2008;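 active means activation above a set limit, based on mean plus 3 SD of controls, cut at about 140% in these data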
STAT1 inh: STAT1 signaling inhibitors, primary screen, cell-based, HTS, luciferase reporter. inhibition, % at 5.5 µM. 200,000 tested, 0.35% active. AID 920, 2007. NIH 3T3 STAT1-luciferase reporter, IFN-gamma, luminescence;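 active means inhibition above a set limit, the mean inhibition across all tested compounds plus 3 SD, cut at about 34% in these data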
STAT1 activator: STAT1 signaling activators, primary screen, cell-based, HTS, luciferase reporter; NIH 3T3 STAT1-luciferase reporter, IFN-gamma, luminescence; 100% = IFN-gamma alone, no compound; activation (% of control), % at 5.5 µM; 200,000 tested, 2.6% active;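 active means activation above the screen-wide mean activation plus 3 SD, cut at about 130% in these data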
STAT3 inh-2: STAT3 reporter inhibitors, retest of hits, confirmation, U3A cells, luciferase, luminescence; shares compounds with STAT3 inh-1; IL-6 STAT3 luciferase reporter; cell line lacks STAT1; inhibition, % at 5.7 µM; 1,200 tested, 45% active; AID 1265, 2008;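 active means inhibition above the hit cutoff computed for the primary STAT3 screen, cut at about 44% in these data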
NFkB inh STAT3ct: NF-kB reporter inhibitors in human cells, confirmation, counter-screen for STAT3 inhibitor project, cell-based, HEK293T, luciferase, TNF-alpha stimulus; shares compounds with STAT3 inh-1; TNF-alpha induced; inhibition, % at 5.7 µM; 1,200 tested, 36% active;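 active means inhibition above the mean of solvent-only control wells plus 3 SD, cutoff set per campaign, cut at about 13% in these data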
STAT1 inh 2: STAT1 reporter inhibitors, IFN-gamma induced, confirmation, counter-screen for STAT3 inhibitor project, cell-based, NIH 3T3, luciferase luminescence | shares compounds with STAT3 inh-1 | NIH 3T3 STAT1-luciferase reporter | inhibition, % at 5.7 µM | 1,200 tested, 27% active | AID 1317, 2008;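 active means inhibition above the mean plus 3 SD of solvent-only control wells, limit set per screening run, cut at about 16% in these data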
Large screens that a line does not name were inactive (follow-up assays come after a bar, where shown). In the library only some 5.1% were active in any assay of this set; here they are far more common.

CCCCNC(=O)COC(=O)c1cc(Br)ccc1Cl	none
Cn1c(=O)c2c(nc(SCC(=O)Nc3ccccc3)n2C)n(C)c1=O	none
CCN(CC)C(=O)CSc1nnc([C@@H](NC(=O)OC(C)(C)C)C(C)C)o1	none
CC(=O)N1CCN(c2ccc(NC(=O)COc3ccc(Cl)cc3Cl)cc2)CC1	STAT3 inh-1 60.5 | STAT3 inh-2 inactive | NFkB inh STAT3ct inactive | STAT1 inh 2 inactive
O=C(O)CCC(=O)Nc1nnc(C(F)(F)F)s1	none
CCOc1ccc(NC(=O)N2CCC(c3ccc(C)cc3)C2)cc1 (stereo not drawn)	none
O=C(N/N=C/c1ccc2c(c1)OCO2)c1ccccn1	STAT3 inh-1 55.0 | STAT3 inh-2 inactive | NFkB inh STAT3ct inactive | STAT1 inh 2 inactive
COc1ccc(CCNc2ncnc3sccc23)cc1OC	STAT3 inh-1 88.9 | STAT3 inh-2 88.8 | NFkB inh STAT3ct 39.6 | STAT1 inh 2 31.4
COc1ccc2c(c1)c(=O)oc1cc(O)ccc12	none (no result: STAT3 act, STAT3 inh-1)
CCc1nc(Nc2ccc(OC)c(OC)c2)c2nnn(Cc3ccccc3Cl)c2n1	STAT3 inh-1 67.1 | STAT3 inh-2 57.8 | NFkB inh STAT3ct 17.1 | STAT1 inh 2 19.4
C=CCSc1nc(O)c(CC)c(=O)n1C(C)CC (stereo not drawn)	none
COc1cccc(-c2nn(C)c3sc(C(=O)NCc4ccco4)cc23)c1	none
Cc1nc2sc(-c3ccccc3)cc2c(=O)[nH]1	STAT3 inh-1 68.7, NF-kB neuron act 3.53, APP 5'UTR act 156.8 | STAT3 inh-2 inactive | NFkB inh STAT3ct inactive | STAT1 inh 2 inactive
COC(=O)c1[nH]c2ccc(C)cc2c1NC(=O)CN1CCN(C(=O)c2ccccc2)CC1	none
Cc1ccccc1NC(=O)CN1C(=O)N/C(=C\c2ccc(N3CCOCC3)c(F)c2)C1=O	none
COc1ccc2c(=O)c(-c3nc(C)cs3)coc2c1	STAT3 inh-1 51, NF-kB neuron act 5.9 | STAT3 inh-2 inactive | NFkB inh STAT3ct inactive | STAT1 inh 2 inactive
Cc1ccc(C(=O)COC(=O)c2cccs2)cc1	STAT3 inh-1 46.7, NF-kB neuron act 7.5, APP 5'UTR act 198.4 | STAT3 inh-2 inactive | NFkB inh STAT3ct inactive | STAT1 inh 2 inactive
CN(C)S(=O)(=O)c1cccc(NC(=O)COC(=O)c2cn(-c3ccccc3)nc2-c2ccccc2)c1	none
Clc1ccc(-c2ccnc(-n3cccc3)n2)s1	none
O=c1[nH]c(CSc2ccccn2)nc2c1oc1ccccc12	STAT3 inh-1 70.9 | STAT3 inh-2 inactive | NFkB inh STAT3ct inactive | STAT1 inh 2 inactive
Cc1nc(CN2CCOCC2)cc(=O)[nH]1	none
NC(=O)c1ccc(N2CCN(S(=O)(=O)c3ccccc3)CC2)c([N+](=O)[O-])c1	STAT3 inh-1 72.1 | STAT3 inh-2 70.8 | NFkB inh STAT3ct 23.0 | STAT1 inh 2 28.3
COc1cc(/C=C2/C(=O)NN(c3ccc(Cl)cc3)C2=O)ccc1OC(=O)c1ccco1	none
Cc1cc(C)c(C#N)c(SCc2nnc(-c3ccccc3)o2)n1	STAT3 inh-1 66.6 | STAT3 inh-2 inactive | NFkB inh STAT3ct inactive | STAT1 inh 2 inactive
c1ccc(-c2nnc(SCc3nc4ccccc4[nH]3)n2Cc2ccco2)cc1	none
CC(=O)N1CCc2c(sc(NC(=O)c3ccc([N+](=O)[O-])o3)c2C#N)C1	STAT3 inh-1 57.6 | STAT3 inh-2 inactive | NFkB inh STAT3ct inactive | STAT1 inh 2 22.0
COC(=O)CCS(=O)(=O)c1ccc(Cl)cc1	none
Cc1ccsc1/C=N\Nc1cn[nH]c(=O)c1Cl	none
CCN1CCN(S(=O)(=O)c2cc(OCC(=O)NC3CCCCC3)c(C)cc2Cl)CC1	STAT3 inh-1 77 | STAT3 inh-2 57 | NFkB inh STAT3ct 19 | STAT1 inh 2 inactive
Cc1cc(Nc2ccc(Br)cc2F)n2nc(C)nc2n1	none
CN(C)S(=O)(=O)c1cccc(NC(=O)COC(=O)COc2ccccc2[N+](=O)[O-])c1	none
CCC(=O)NC(c1ccccc1)c1nc2ccccc2[nH]1 (stereo not drawn)	none
Cn1cc([N+](=O)[O-])c(C(=O)N/N=C\c2c[nH]c3ccccc23)n1	none
O=C(c1ccccc1F)N1CCN=C1c1ccccc1	none
O=C(Nc1ccc2oc(-c3ccccc3)nc2c1)c1ccncc1	STAT3 inh-1 46.3 | STAT3 inh-2 inactive | NFkB inh STAT3ct inactive | STAT1 inh 2 inactive
O=C(CNC(=O)c1cccs1)OCC(=O)c1ccc([N+](=O)[O-])cc1	none
COC(=O)/C=c1/sc2n(c1=O)CCN=2	none
CC(C)CN1CCNC(=O)C1CC(=O)NCCc1ccc(C(F)(F)F)cc1 (stereo not drawn)	none
C[n+]1c2n(c3ccccc31)N=C(c1cc(C(C)(C)C)c(O)c(C(C)(C)C)c1)CS2	STAT3 inh-1 79.1 | STAT3 inh-2 78.9 | NFkB inh STAT3ct 36.6 | STAT1 inh 2 inactive
COC(=O)/C=C1\OC(c2ccccc2)=CC1=O	none
Cc1ccnc(NC(=O)c2ccc3c(c2)OCO3)c1	STAT3 inh-1 59, NF-kB neuron act 4.2, APP 5'UTR act 206 | STAT3 inh-2 inactive | NFkB inh STAT3ct inactive | STAT1 inh 2 inactive
COc1ccc(NS(=O)(=O)c2ccc(NC(=O)c3ccc(N(C)S(C)(=O)=O)cc3)cc2)c(OC)c1	STAT3 inh-1 73 | STAT3 inh-2 84 | NFkB inh STAT3ct 26 | STAT1 inh 2 24
Cc1sc2ncnc(NC3CCN(Cc4ccccc4)CC3)c2c1C	STAT3 inh-1 45 | STAT3 inh-2 62 | NFkB inh STAT3ct 16 | STAT1 inh 2 25
CCn1cc([N+](=O)[O-])c(C(=O)Nc2nc(-c3ccc(C)c(C)c3)c(C)s2)n1	STAT3 inh-1 44.9 | STAT3 inh-2 inactive | NFkB inh STAT3ct inactive | STAT1 inh 2 inactive
COC(=O)c1ccc(NC(=O)c2ccc(N(C)S(C)(=O)=O)cc2)cc1	STAT3 inh-1 52 | STAT3 inh-2 inactive | NFkB inh STAT3ct inactive | STAT1 inh 2 inactive
